Broadly, the EC50 is the midpoint of the concentration-response curve. As usually defined, the IC50 is the concentration needed to halve the response being measured. The EC30 is the concentration at which the effect reaches the 30% level. By half-life is commonly meant how long it takes for the measured level to halve. As usually defined, the microsomal CLint is a measure of how fast metabolising enzymes remove a compound, apart from limits set by blood flow.

Here are results for nine compounds from ChEMBL document CHEMBL3817843, “Understanding Oxadiazolothiazinone Biological Properties: Negative Inotropic Activity versus Cytochrome P450-Mediated Metabolism” (J Med Chem, 2016).

The subject of data set [1] is Right cardiac atrium. The data set can be described thus: Negative chronotropic activity in potassium depolarized guinea pig right atrium assessed as reduction in atrial rate at 50 uM after 30 mins. Also noted: scale not given: the % may be the effect or the level left. The class given is functional, Cavia porcellus.
The subject of data set [2] is Left cardiac atrium. As to the kind of experiment: Negative inotropic activity in potassium depolarized guinea pig left atrium assessed as reduction in developed tension at 10^-6 M after 30 mins. The class given is functional, Cavia porcellus. Also noted: scale not given: the % may be the effect or the level left.
The test system of data set [3] is Left cardiac atrium. As to the kind of experiment: Negative inotropic activity in potassium depolarized guinea pig left atrium assessed as reduction in developed tension after 30 mins. To be noted: Cavia porcellus, 0.5 h. The format is functional. In short, it runs like this: (§1)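 Guinea pig left atria electrically driven at 1 Hz. EC50 taken from log concentration−response curves by Litchfield and Wilcoxon probit analysis, n = 6−7. Not calculated when the maximum effect was below 50%.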

The subject of data set [4] is Aorta. The data set can be described thus: Vasorelaxant activity in potassium depolarized guinea pig aorta assessed as inhibition of calcium-induced contraction at 50 uM after 30 mins. The class given is functional, Cavia porcellus. Set-up: scale not given: the % may be the effect or the level left. The method in brief:
(§2)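 Guinea pig aortic strips depolarized with K+ (80 mM). Calcium-induced contraction measured; inhibition expressed as percent change from control, n = 3−5.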

Data set [5] concerns Aorta. The data set can be described thus: Vasorelaxant activity in potassium depolarized guinea pig aorta assessed as inhibition of calcium-induced contraction at 10^-6 M. Set-up: scale not given: the % may be the effect or the level left. The format is functional, Cavia porcellus. In short, it runs like this:
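Guinea pig aortic strips depolarized with 80 mM K+, then contracted by calcium addition. The read-out is percent inhibition of the calcium-induced contraction, expressed as percent change from control, with n = 3–5.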

Data set [6] relates to Left cardiac atrium. As to the kind of experiment: Negative inotropic activity in potassium depolarized guinea pig left atrium assessed as reduction in developed tension. The format is functional. To be noted: Cavia porcellus. In short, it runs like this:
as §1

In data set [7] the test system is Left cardiac atrium. As to the kind of experiment: Negative inotropic activity in potassium depolarized guinea pig left atrium assessed as reduction in developed tension at 10^-5 M. The format is functional, Cavia porcellus. Set-up: scale not given: the % may be the effect or the level left.
Data set [8] relates to Aorta. As to the kind of experiment: Vasorelaxant activity in potassium depolarized guinea pig aorta assessed as inhibition of calcium-induced contraction at 10^-4 M. The class given is functional, Cavia porcellus. Set-up: scale not given: the % may be the effect or the level left. In short, it runs like this:
as §2

Data set [9] deals with Left cardiac atrium. The data set can be described thus: Negative inotropic activity in potassium depolarized guinea pig left atrium assessed as reduction in developed tension at 10^-5 M after 30 mins. The class given is functional, Cavia porcellus. Also noted: scale not given: the % may be the effect or the level left.
The nature of data set [10]: Relaxant activity in potassium depolarized guinea pig ileum longitudinal smooth muscle assessed as inhibition of calcium-induced contraction at 5 uM after 30 mins. Set-up: scale not given: the % may be the effect or the level left. The class given is functional, Cavia porcellus.
In data set [11] the test system is Right cardiac atrium. As to the kind of experiment: Negative chronotropic activity in potassium depolarized guinea pig right atrium assessed as reduction in atrial rate at 10^-6 M after 30 mins. The class given is functional, Cavia porcellus. Set-up: scale not given: the % may be the effect or the level left.
Data set [12] deals with Aorta. As to the kind of experiment: Vasorelaxant activity in potassium depolarized guinea pig aorta assessed as inhibition of calcium-induced contraction at 10^-4 M after 30 mins. The format is functional, Cavia porcellus. Also noted: scale not given: the % may be the effect or the level left. The method in brief:
as §2

A short description of data set [13]: Relaxant activity in potassium depolarized guinea pig ileum longitudinal smooth muscle assessed as inhibition of calcium-induced contraction after 30 mins. The format is functional, tissue-based. To be noted: Cavia porcellus, 0.5 h.
Data set [14] relates to Right cardiac atrium. The data set can be described thus: Negative chronotropic activity in potassium depolarized guinea pig right atrium assessed as reduction in atrial rate after 30 mins. The class given is functional. The conditions noted are these: Cavia porcellus, 0.5 h.
The test system of data set [15] is Right cardiac atrium. As to the kind of experiment: Negative chronotropic activity in potassium depolarized guinea pig right atrium assessed as reduction in atrial rate at 10^-5 M after 30 mins. The class given is functional, Cavia porcellus. Set-up: scale not given: the % may be the effect or the level left.
The test system of data set [16] is Left cardiac atrium. The data set can be described thus: Negative inotropic activity in potassium depolarized guinea pig left atrium assessed as reduction in developed tension at 5 uM after 30 mins. The class given is functional, Cavia porcellus. Set-up: scale not given: the % may be the effect or the level left.
A short description of data set [17]: Relaxant activity in potassium depolarized guinea pig ileum longitudinal smooth muscle assessed as inhibition of calcium-induced contraction at 10^-5 M after 30 mins. The class given is functional, Cavia porcellus. Also noted: scale not given: the % may be the effect or the level left.
The test system of data set [18] is Left cardiac atrium. The data set can be described thus: Potency index, ratio of diltiazem EC50 to compound EC50 for negative inotropic activity against potassium depolarized guinea pig left atrium.
Data set [19] deals with Left cardiac atrium. The data set can be described thus: Negative inotropic activity in potassium depolarized guinea pig left atrium assessed as reduction in developed tension at 50 uM after 30 mins. The class given is functional, Cavia porcellus. Set-up: scale not given: the % may be the effect or the level left.
Data set [20] can be described thus: Half life in human liver microsomes assessed as CYP-mediated compound degradation at 1 uM by LC-MS analysis. A general note: Microsomes from liver hold many membrane-bound enzymes, among them those of drug oxidation.
Another data set can be described thus: in vitro. To be noted: human, liver microsomes.
The next data set concerns the target Cytochrome P450 2C9 (Homo sapiens, UniProt P11712). As to the kind of experiment: Inhibition of CYP2C9 in human liver microsomes using tolbutamide as substrate after 20 mins by LC-MS analysis.
The nature of data set [21]: Relaxant activity in potassium depolarized guinea pig ileum longitudinal smooth muscle assessed as inhibition of calcium-induced contraction at 0.05 uM after 30 mins. Set-up: scale not given: the % may be the effect or the level left. The class given is functional, Cavia porcellus.
A further data set concerns the target Cytochrome P450 2C19 (Homo sapiens, UniProt P33261). As to the kind of experiment: Inhibition of CYP2C19 in human liver microsomes using (S)-mephenytoin as substrate after 40 mins by LC-MS analysis.
The next data set addresses Cytochrome P450 2D6 (Homo sapiens, UniProt P10635). The data set can be described thus: Inhibition of CYP2D6 in human liver microsomes using dextromethorphan as substrate after 10 mins by LC-MS analysis.
In the next data set the test system is Liver microsome. As to the kind of experiment: Stability in human liver microsomes at 1 uM after 2 to 60 mins by LC-MS analysis in absence of NADPH.
The target in another data set is T1, Cytochrome P450 1A2 (Homo sapiens, UniProt P05177).
T1 sequence (P05177 whole entry): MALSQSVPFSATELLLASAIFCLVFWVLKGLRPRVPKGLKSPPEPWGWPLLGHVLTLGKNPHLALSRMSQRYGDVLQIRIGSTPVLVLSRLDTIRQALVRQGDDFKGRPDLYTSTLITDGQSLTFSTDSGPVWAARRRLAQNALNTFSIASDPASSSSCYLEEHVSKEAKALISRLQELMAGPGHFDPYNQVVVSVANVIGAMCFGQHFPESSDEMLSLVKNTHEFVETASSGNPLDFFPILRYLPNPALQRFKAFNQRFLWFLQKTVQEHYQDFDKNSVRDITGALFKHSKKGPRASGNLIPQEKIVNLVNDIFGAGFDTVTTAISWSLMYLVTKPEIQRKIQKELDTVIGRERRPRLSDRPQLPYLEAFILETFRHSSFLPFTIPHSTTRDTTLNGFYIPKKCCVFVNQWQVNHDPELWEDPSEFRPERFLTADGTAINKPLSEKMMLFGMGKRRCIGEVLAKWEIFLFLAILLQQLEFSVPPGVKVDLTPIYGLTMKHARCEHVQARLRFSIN
The data set can be described thus: Inhibition of CYP1A2 in human liver microsomes using phenacetin as substrate after 30 mins by LC-MS analysis.

In data set [22] the test system is Aorta. The data set can be described thus: Vasorelaxant activity in potassium depolarized guinea pig aorta assessed as relaxation of calcium-induced contraction. The conditions noted are these: Cavia porcellus. The class given is functional, tissue-based. The method in brief:
as §2

Each structure is given as a SMILES string.

Chain of Cytochrome P450 2C19 (P33261 whole entry): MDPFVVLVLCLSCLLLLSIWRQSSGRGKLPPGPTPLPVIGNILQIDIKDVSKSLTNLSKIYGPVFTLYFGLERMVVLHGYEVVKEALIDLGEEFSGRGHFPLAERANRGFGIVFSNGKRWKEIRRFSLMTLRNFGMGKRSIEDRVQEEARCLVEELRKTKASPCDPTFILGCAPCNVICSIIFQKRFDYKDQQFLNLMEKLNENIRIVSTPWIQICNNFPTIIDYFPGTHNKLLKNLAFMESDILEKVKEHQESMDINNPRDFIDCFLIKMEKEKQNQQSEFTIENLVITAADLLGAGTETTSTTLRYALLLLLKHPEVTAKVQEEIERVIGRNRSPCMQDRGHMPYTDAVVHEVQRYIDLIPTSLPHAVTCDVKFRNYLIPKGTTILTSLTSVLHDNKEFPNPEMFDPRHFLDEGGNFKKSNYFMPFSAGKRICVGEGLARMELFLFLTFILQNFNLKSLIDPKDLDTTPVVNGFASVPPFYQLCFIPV
Chain of Cytochrome P450 2C9 (P11712 whole entry): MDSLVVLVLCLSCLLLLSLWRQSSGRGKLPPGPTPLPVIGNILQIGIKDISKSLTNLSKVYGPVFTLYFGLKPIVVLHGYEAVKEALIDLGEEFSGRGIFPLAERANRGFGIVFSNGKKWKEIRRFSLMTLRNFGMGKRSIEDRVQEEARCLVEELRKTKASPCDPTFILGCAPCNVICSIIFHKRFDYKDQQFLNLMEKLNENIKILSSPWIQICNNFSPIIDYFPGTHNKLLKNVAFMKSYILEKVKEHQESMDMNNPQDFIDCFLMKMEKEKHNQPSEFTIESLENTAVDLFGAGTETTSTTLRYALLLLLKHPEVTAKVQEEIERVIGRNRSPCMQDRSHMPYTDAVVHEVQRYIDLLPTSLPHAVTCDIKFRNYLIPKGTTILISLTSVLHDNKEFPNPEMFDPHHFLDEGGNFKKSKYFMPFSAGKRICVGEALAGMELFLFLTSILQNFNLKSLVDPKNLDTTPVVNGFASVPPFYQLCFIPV
Chain of Cytochrome P450 2D6 (P10635 whole entry): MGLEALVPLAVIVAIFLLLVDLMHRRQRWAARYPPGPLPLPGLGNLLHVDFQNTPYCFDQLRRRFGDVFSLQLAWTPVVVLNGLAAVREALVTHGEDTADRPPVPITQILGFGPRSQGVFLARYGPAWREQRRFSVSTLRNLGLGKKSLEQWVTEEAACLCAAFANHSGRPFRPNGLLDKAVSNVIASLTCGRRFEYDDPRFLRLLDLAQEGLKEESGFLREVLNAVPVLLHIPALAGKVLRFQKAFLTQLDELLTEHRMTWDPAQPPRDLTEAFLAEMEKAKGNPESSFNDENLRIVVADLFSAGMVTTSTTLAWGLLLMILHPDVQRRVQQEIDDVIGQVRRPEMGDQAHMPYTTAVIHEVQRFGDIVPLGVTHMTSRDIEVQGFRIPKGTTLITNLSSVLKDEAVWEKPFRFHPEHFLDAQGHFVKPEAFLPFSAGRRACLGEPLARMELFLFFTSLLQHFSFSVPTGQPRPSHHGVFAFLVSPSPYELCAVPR

On to `COc1ccc(C2(O)Sc3ccccc3-n3c2noc3=O)cc1` (stereo not given), for which the Activity in the data set with Right cardiac atrium [1] was 26%; with Left cardiac atrium [2], 95%; in the data set with Aorta [4] it was 19%. Also, the EC50 with Left cardiac atrium [3] came to 100 nM.

On to `COC(=O)C1=C(C)NC(C)=C(C(=O)OC)C1c1ccccc1[N+](=O)[O-]` [NIFEDIPINE], for which the Activity in the data set with Aorta [5] is on record as 82%; in the data set with Left cardiac atrium [7], 97%. The EC50 in the data set with Left cardiac atrium [6] came out at 260 nM.

Take `COc1ccc([C@@H]2Sc3ccccc3N(CCN(C)C)C(=O)[C@@H]2OC(C)=O)cc1` [DILTIAZEM]: the Activity in the data set with Aorta [8] turned out to be 88%; in the data set with Left cardiac atrium [9] it was 78%; in data set [10], 98%; in the data set with Right cardiac atrium [11], 94%; in the data set on Aorta [12], 88%; in the data set with Left cardiac atrium [7], 78%. In addition, the IC50 in data set [13] came to 110 nM. In addition, the EC30 with Right cardiac atrium [14] turned out to be 70 nM.

`CCOC1(c2ccccc2OC)SC=C(C)n2c1noc2=O` (stereo not given): the EC50 in the data set with Left cardiac atrium [3] is 140 nM. Further, the values for the Activity in the data set with Aorta [12], with Right cardiac atrium [15] and with Left cardiac atrium [16] were 28%, 29% and 85%, respectively.

With `CCOC1(c2cccc(OC)c2)SC=C(C)n2c1noc2=O` (stereo not given), the Activity is 2% in the data set on Right cardiac atrium [1], 31% in the data set on Aorta [12], 43% in data set [17] and 71% with Left cardiac atrium [16]. Further, the EC50 in the data set on Left cardiac atrium [3] amounted to 38 nM.

`CC1=CSC(O)(c2ccccc2)c2noc(=O)n21` (stereo not given): the Activity in the data set with Right cardiac atrium [1] stood at 14%; with Left cardiac atrium [9], 95%; with Aorta [4] it was 4%. In addition, the EC50 in the data set on Left cardiac atrium [3] came to 230 nM. Besides, in the data set with Left cardiac atrium [18], the “Ratio EC50” value stood at 3.4.

For `COc1ccccc1C1(O)SC=C(C)n2c1noc2=O` (stereo not given), in the data set with Left cardiac atrium [3], the EC50 came to 930 nM. Further, the Activity with Left cardiac atrium [19] was 94%; in the data set with Aorta [12], 25%; in the data set with Right cardiac atrium [15] it was 11%.

As for `CCOC1(c2ccc(OC)cc2)SC=C(C)n2c1noc2=O` (stereo not given), the half-life at 1 µM in data set [20] came to 6 min. The Activity in the data set on Right cardiac atrium [1] came out at 3%; with Left cardiac atrium [2], 76%; in the data set with Aorta [12], 29%; in [21] it was 86%. The microsomal CLint at 1 µM in the data set “in vitro” turned out to be 278 µL/min/mg. Besides, the 50% effective concentration (EC50) in the data set with Left cardiac atrium [3] was determined as 22 nM. The IC50 in [13] is 17 nM; at Cytochrome P450 2C9 it was 13.6 µM; against Cytochrome P450 2C19 it was 2500 nM; against Cytochrome P450 2D6, 12.5 µM; at Cytochrome P450 1A2 it was 5.2 µM. In the data set with Liver microsome, the Stability result is “Stable”.

As to `COc1ccc(CCN(C)CCCC(C#N)(c2ccc(OC)c(OC)c2)C(C)C)cc1OC` (stereo not given), the Activity in the data set with Aorta [5] is listed as 95%; in the data set on Left cardiac atrium [7], 84%. Further, in the data set on Left cardiac atrium [6], the EC50 was 610 nM. The IC50 with Aorta [22] is 380 nM.
